# Source: ChEMBL document CHEMBL3352295, “Neuroprotective Xanthones from the Root Bark of Cudrania tricuspidata” (J Nat Prod, 2014)
# Test system: not listed separately
# Test: Neuroprotective activity against 6-hydroxydopamine-induced human SH-SY5Y cell death after 24 hrs by MTT assay
# Type: functional, cell-based
# Summary of the method: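 SH-SY5Y cells seeded at 2 × 10^4 cells/well, grown 24 h, then exposed to 100 μM 6-OHDA together with test compounds (at least four concentrations) for 24 h. Viability by MTT (0.5 mg/mL in PBS, 37 °C, 4 h), formazan dissolved in DMSO, absorbance 540 nm. EC50 = half-maximal protection, from semilog concentration–effect plot; triplicate, mean ± SD; curcumin positive control.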
row,SMILES,EC50 [µM]
1,C=CC(C)(C)c1c(O)cc(O)c2c(=O)c3c(CC(=O)C(=C)C)c(OC)c(O)cc3oc12,7.2
2,C=CC(C)(C)c1c(O)cc(O)c2c(=O)c3c(CC(O)C(=C)C)c(O)c(O)cc3oc12 (stereo not given),16.6
3,CC(C)=CCc1c(O)c(O)cc2c(=O)c3c4c(c(O)cc3oc12)C(C)(C)C(C)O4 (stereo not given),2.4
4,CC1Oc2cc3oc4c5c(c(O)cc4c(=O)c3c(O)c2C1(C)C)OC(C)(C)C(O)C5 (stereo not given),2.2
5,C=CC(C)(C)c1c(O)cc(O)c2c(=O)c3c(cc(O)c4oc(C(=C)C)cc43)oc12,0.8
6,C=CC(C)(C)c1c(OC)cc(O)c2c(=O)c3c(CC(O)C(=C)C)c(O)c(O)cc3oc12 (stereo not given),2.3
7,CC1(C)C=Cc2c(cc(O)c3c(=O)c4c5c(ccc4oc23)OC(C)(C)C=C5)O1,4.5
8,CC1(C)C=Cc2c(cc(O)c3c(=O)c4cccc(O)c4oc23)O1,5.1
9,C=CC(C)(C)c1c(O)cc(O)c2c(=O)c3ccc(O)c(OC)c3oc12,0.7
10,CC(C)=CCc1c2c(c(O)c3c(=O)c4ccc(O)c(O)c4oc13)C(C)(C)C(C)O2 (stereo not given),3
11,C=CC(C)(C)c1c(O)cc2oc3c(CC=C(C)C)c(O)c(O)cc3c(=O)c2c1O [CUDRAXANTHONE L],8.2
12,COc1cc(/C=C/C(=O)CC(=O)/C=C/c2ccc(O)c(OC)c2)ccc1O [CURCUMIN],6
13,CC1(C)C=Cc2c(cc(O)c3c(=O)c4cc(O)ccc4oc23)O1 [NIGROLINEAXANTHONE F],15.5

# Test system: SH-SY5Y
# Test: Ratio of curcumin EC50 to compound EC50 for neuroprotective activity against 6-hydroxydopamine-induced human SH-SY5Y cell death after 24 hrs by MTT assay
# Type: functional
# Summary of the method: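 SH-SY5Y cells seeded at 2 × 10^4 cells/well and grown 24 h. Cells then received 100 μM 6-OHDA together with test samples at ≥4 concentrations for a further 24 h. Viability was read by MTT (0.5 mg/mL in PBS, 37 °C, 4 h), with formazan dissolved in DMSO and read at 540 nm. EC50 (half-maximal protection) was taken from semilog plots, triplicate, mean ± SD. Curcumin was the reference.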
row,SMILES,Ratio EC50
1,C=CC(C)(C)c1c(O)cc(O)c2c(=O)c3c(cc(O)c4oc(C(=C)C)cc43)oc12,7
2,C=CC(C)(C)c1c(O)cc(O)c2c(=O)c3ccc(O)c(OC)c3oc12,7
